# Test system: HEK-293T
# Assay: Multiplex assay against HEK293T
# Type: toxicity, cell-based
# Conditions: human
# How it was run: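 Live cells were stained at seeding with Hoechst33342, BioTracker Green Microtubule Cytoskeleton Dye, MitoTracker Red and Annexin V Alexa Fluor 680, then imaged on a CQ1 microscope at 37°C and 5% CO2 after compound addition. CellPathfinder machine-learning gating split cells into Hoechst high-intensity objects or normal cells. Normal cells were split into healthy, pyknosed or fragmented nuclei, and pyknosed cells into mitotic or apoptotic. Tubulin, mitochondrial-mass and membrane-permeability phenotypes are per cents of healthy-nucleus cells.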
# [1] = 12 h, 1 µM, compound concentration 1 uM, replicate 1
# [2] = 12 h, 1 µM, compound concentration 1 uM, replicate 2
# [3] = 12 h, 10 µM, compound concentration 10 uM, replicate 1
# [4] = 12 h, 10 µM, compound concentration 10 uM, replicate 2
# [5] = 24 h, 1 µM, compound concentration 1 uM, replicate 1
# [6] = 24 h, 1 µM, compound concentration 1 uM, replicate 2
# [7] = 24 h, 10 µM, compound concentration 10 uM, replicate 1
# [8] = 24 h, 10 µM, compound concentration 10 uM, replicate 2
# [9] = 48 h, 1 µM, compound concentration 1 uM, replicate 1
# [10] = 48 h, 1 µM, compound concentration 1 uM, replicate 2
# [11] = 48 h, 10 µM, compound concentration 10 uM, replicate 1
# [12] = 48 h, 10 µM, compound concentration 10 uM, replicate 2
compound,measurement,setting,value
O=C(CCCc1ccccc1)Nc1nc2ccccc2c(=O)s1,Population Apoptotic (%),[1],30%
same,Population Fragmented Nuclei (%),[1],4%
same,Population Healthy Nuclei (%),[1],83%
same,Population Hoechst High Intensity Objects (%),[1],6%
same,Population Membrane Permeable-Phenotype (%),[1],0%
same,Population Mitochondria Different-Phenotype (%),[1],37%
same,Population Mitotic Cells (%),[1],70%
same,Population Normal (%),[1],93%
same,Population Pyknosed Nuclei (%),[1],11%
same,Population Tubulin-Different-Phenotype (%),[1],32%
same,Total Cell Count,[1],372
same,Population Apoptotic (%),[2],43%
same,Population Fragmented Nuclei (%),[2],7%
same,Population Healthy Nuclei (%),[2],74%
same,Population Hoechst High Intensity Objects (%),[2],13%
same,Population Mitochondria Different-Phenotype (%),[2],63%
same,Population Mitotic Cells (%),[2],56%
same,Population Normal (%),[2],86%
same,Population Pyknosed Nuclei (%),[2],17%
same,Population Tubulin-Different-Phenotype (%),[2],36%
same,Total Cell Count,[2],267
same,Population Apoptotic (%),[3],30%
same,Population Fragmented Nuclei (%),[3],10%
same,Population Healthy Nuclei (%),[3],80%
same,Population Hoechst High Intensity Objects (%),[3],9%
same,Population Membrane Permeable-Phenotype (%),[3],0%
same,Population Mitochondria Different-Phenotype (%),[3],47%
same,Population Mitotic Cells (%),[3],69%
same,Population Normal (%),[3],90%
same,Population Pyknosed Nuclei (%),[3],9%
same,Population Tubulin-Different-Phenotype (%),[3],27%
same,Total Cell Count,[3],555
same,Population Apoptotic (%),[4],44%
same,Population Fragmented Nuclei (%),[4],7%
same,Population Healthy Nuclei (%),[4],74%
same,Population Hoechst High Intensity Objects (%),[4],27%
same,Population Mitochondria Different-Phenotype (%),[4],68%
same,Population Mitotic Cells (%),[4],55%
same,Population Normal (%),[4],72%
same,Population Pyknosed Nuclei (%),[4],17%
same,Population Tubulin-Different-Phenotype (%),[4],26%
same,Total Cell Count,[4],371
same,Population Apoptotic (%),[5],20%
same,Population Fragmented Nuclei (%),[5],8%
same,Population Healthy Nuclei (%),[5],81%
same,Population Hoechst High Intensity Objects (%),[5],5%
same,Population Membrane Permeable-Phenotype (%),[5],1%
same,Population Mitochondria Different-Phenotype (%),[5],21%
same,Population Mitotic Cells (%),[5],79%
same,Population Normal (%),[5],94%
same,Population Pyknosed Nuclei (%),[5],10%
same,Population Tubulin-Different-Phenotype (%),[5],15%
same,Total Cell Count,[5],538
same,Population Apoptotic (%),[6],45%
same,Population Fragmented Nuclei (%),[6],9%
same,Population Healthy Nuclei (%),[6],78%
same,Population Hoechst High Intensity Objects (%),[6],8%
same,Population Membrane Permeable-Phenotype (%),[6],0%
same,Population Mitochondria Different-Phenotype (%),[6],38%
same,Population Mitotic Cells (%),[6],54%
same,Population Normal (%),[6],91%
same,Population Pyknosed Nuclei (%),[6],12%
same,Population Tubulin-Different-Phenotype (%),[6],13%
same,Total Cell Count,[6],370
same,Population Apoptotic (%),[7],33%
same,Population Fragmented Nuclei (%),[7],10%
same,Population Healthy Nuclei (%),[7],80%
same,Population Hoechst High Intensity Objects (%),[7],6%
same,Population Membrane Permeable-Phenotype (%),[7],0%
same,Population Mitochondria Different-Phenotype (%),[7],38%
same,Population Mitotic Cells (%),[7],66%
same,Population Normal (%),[7],93%
same,Population Pyknosed Nuclei (%),[7],9%
same,Population Tubulin-Different-Phenotype (%),[7],29%
same,Total Cell Count,[7],661
same,Population Apoptotic (%),[8],52%
same,Population Fragmented Nuclei (%),[8],8%
same,Population Hoechst High Intensity Objects (%),[8],24%
same,Population Mitochondria Different-Phenotype (%),[8],47%
same,Population Mitotic Cells (%),[8],47%
same,Population Normal (%),[8],75%
same,Population Pyknosed Nuclei (%),[8],11%
same,Population Tubulin-Different-Phenotype (%),[8],20%
same,Total Cell Count,[8],444
same,Population Apoptotic (%),[9],20%
same,Population Fragmented Nuclei (%),[9],11%
same,Population Healthy Nuclei (%),[9],82%
same,Population Hoechst High Intensity Objects (%),[9],2%
same,Population Membrane Permeable-Phenotype (%),[9],1%
same,Population Mitochondria Different-Phenotype (%),[9],15%
same,Population Mitotic Cells (%),[9],79%
same,Population Normal (%),[9],97%
same,Population Pyknosed Nuclei (%),[9],6%
same,Population Tubulin-Different-Phenotype (%),[9],11%
same,Total Cell Count,[9],820
same,Population Apoptotic (%),[10],38%
same,Population Fragmented Nuclei (%),[10],10%
same,Population Healthy Nuclei (%),[10],80%
same,Population Hoechst High Intensity Objects (%),[10],4%
same,Population Membrane Permeable-Phenotype (%),[10],0%
same,Population Mitochondria Different-Phenotype (%),[10],28%
same,Population Mitotic Cells (%),[10],61%
same,Population Normal (%),[10],95%
same,Population Pyknosed Nuclei (%),[10],8%
same,Population Tubulin-Different-Phenotype (%),[10],13%
same,Total Cell Count,[10],534
same,Population Apoptotic (%),[11],22%
same,Population Fragmented Nuclei (%),[11],14%
same,Population Healthy Nuclei (%),[11],79%
same,Population Hoechst High Intensity Objects (%),[11],4%
same,Population Membrane Permeable-Phenotype (%),[11],0%
same,Population Mitochondria Different-Phenotype (%),[11],21%
same,Population Mitotic Cells (%),[11],77%
same,Population Normal (%),[11],95%
same,Population Pyknosed Nuclei (%),[11],6%
same,Population Tubulin-Different-Phenotype (%),[11],16%
same,Total Cell Count,[11],984
same,Population Apoptotic (%),[12],68%
same,Population Fragmented Nuclei (%),[12],13%
same,Population Healthy Nuclei (%),[12],77%
same,Population Hoechst High Intensity Objects (%),[12],11%
same,Population Membrane Permeable-Phenotype (%),[12],1%
same,Population Mitochondria Different-Phenotype (%),[12],30%
same,Population Mitotic Cells (%),[12],31%
same,Population Normal (%),[12],88%
same,Population Pyknosed Nuclei (%),[12],9%
same,Total Cell Count,[12],567

# — ChEMBL document CHEMBL5058577, “EUbOPEN Chemogenomics Library 2 (Multiplex)” (2022)
